Experimental data taken from PMC3545090 (Biochemistry, 2012).
Entries after “also recorded” stand apart in the source; their conditions may differ.

Assays:
allergic rhinitis = details: delivered intranasally; ref [31]; cited from earlier work
[1] = test system: peripheral T-cell lymphoma cells; details: cells with elevated Syk Y525/Y526 phosphorylation; ref [8]; cited from earlier work
kinases = details: binding affinity for kinases; ref [30]; cited from earlier work
Syk Y525/526 = experiment: Western blot of Syk Y525/526 phosphorylation in primary splenic B cells; type: cell-based; details: mouse primary splenic B cells, anti-IgM F(ab′)2
Outline: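 Mouse splenic B cells enriched by panning, at 5 × 10^6 cells/mL, pre-treated with tyrosine kinase inhibitor or DMSO vehicle. SAStide biosensor peptide (25 μM) added 15 min before anti-IgM F(ab′)2 (5 μg/mL); harvested 0, 5, 10, 15 min after. Immunoblot: 5% goat serum block 1 h; primary antibodies 1:1,000, 1 h at room temperature; HRP secondary, ECL detection.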

Syk [2] = target: T1, Syk (Homo sapiens, UniProt P43405); experiment: Western blot of Syk tyrosine phosphorylation in inhibitor-treated DG75 cells; type: cell-based; details: anti-IgM 5 μg/mL + H2O2 1 mM
rheumatoid arthritis = details: vs placebo; ref [32]; cited from earlier work
non-Hodgkins lymphomas = details: ongoing trial, very small cohort; ref [29]; cited from earlier work
DG75 cells = experiment: Cell toxicity in DG75 cells; type: cell-based; details: high concentrations, in the presence of BCR activation and oxidative stress; loss of tubulin and Syk immunoblot signal
Syk-EGFP = Syk-EGFP (Mus musculus, UniProt P48025); experiment: In vitro kinase assay, immobilized Syk-EGFP, ELISA-based fluorescence detection; type: biochemical; details: for rate of phosphorylation compared with other substrates: Syk-EGFP 6 nM, each substrate 4 μM, 5 mM MnCl2, HEPES pH 7.2 (Fig. 2b)
Outline: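 Syk-EGFP immunoprecipitated from lysates of DT40 chicken B cells on anti-GFP beads. Bead-bound kinase (6 nM in the 4 μM substrate comparison) was mixed with peptide (4 μM, or a concentration range) in 500 μM ATP, 5 mM MnCl2, HEPES pH 7.2. Timed aliquots were EDTA-quenched. Neutravidin-captured peptide was probed with 4G10 anti-phosphotyrosine and HRP secondary, then read by Amplex Red (ex 532/em 590 nm). Initial velocities were fitted to a sigmoidal curve; three replicates.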

Syk [3] = target: T1, Syk; details: cited from earlier work
[4] = test system: acute myelogenous leukemia; details: ref [34]; cited from earlier work
[5] = 500 μM ATP, average of three replicate experiments
[6] = different enzyme preparation and ATP concentration from this paper, ref [13b]

Chain of Syk-EGFP (P48025 whole entry): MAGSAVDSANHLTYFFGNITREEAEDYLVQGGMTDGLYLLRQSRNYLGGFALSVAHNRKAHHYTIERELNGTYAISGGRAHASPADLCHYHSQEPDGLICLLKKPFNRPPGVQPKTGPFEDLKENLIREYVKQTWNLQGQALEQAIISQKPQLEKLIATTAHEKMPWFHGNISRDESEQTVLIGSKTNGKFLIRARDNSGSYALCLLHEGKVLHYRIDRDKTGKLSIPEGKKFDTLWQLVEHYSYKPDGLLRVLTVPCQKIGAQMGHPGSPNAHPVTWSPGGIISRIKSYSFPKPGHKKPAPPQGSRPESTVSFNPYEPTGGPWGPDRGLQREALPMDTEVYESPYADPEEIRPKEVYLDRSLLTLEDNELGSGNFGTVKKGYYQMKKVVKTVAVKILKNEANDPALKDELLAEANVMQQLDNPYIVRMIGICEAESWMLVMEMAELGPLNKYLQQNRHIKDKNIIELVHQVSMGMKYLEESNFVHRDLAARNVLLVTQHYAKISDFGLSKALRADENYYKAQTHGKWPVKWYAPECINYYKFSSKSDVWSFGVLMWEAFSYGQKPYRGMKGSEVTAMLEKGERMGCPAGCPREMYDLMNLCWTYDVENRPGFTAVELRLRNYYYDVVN

Oc1cccc(Nc2ncc(F)c(Nc3cccc(O)c3)n2)c1 [R112]
relief of allergic rhinitis symptoms (allergic rhinitis): effective for relieving allergic rhinitis symptoms

COc1cc(Nc2ncc(F)c(Nc3ccc4c(n3)NC(=O)C(C)(C)O4)n2)cc(OC)c1OC [R406]
apoptosis and proliferation [1]: induces apoptosis and blocks proliferation | kinase selectivity (kinases): one of the least selective kinase inhibitors evaluated

Cc1nc(Nc2ncc(C(=O)Nc3c(C)cccc3Cl)s2)cc(N2CCN(CCO)CC2)n1 [dasatinib]
Y525/526 phosphorylation in the presence of inhibitor (Western blot) (Syk Y525/526): Y525/526 remained phosphorylated | level of Syk tyrosine phosphorylation (Western blot) (Syk [2]): reduction in the level of Syk tyrosine phosphorylation

COc1cc(Nc2ncc(F)c(Nc3ccc4c(n3)N(COP(=O)(O)O)C(=O)C(C)(C)O4)n2)cc(OC)c1OC [fostamatinib]
benefit in rheumatoid arthritis, patients receiving methotrexate (rheumatoid arthritis): significant benefit (over placebo) | response by lymphoma subtype (non-Hodgkins lymphomas): slightly better response in chronic lymphocytic leukemia than the other types | response rates (non-Hodgkins lymphomas): response rates were low overall

Oc1cc(O)cc(/C=C/c2ccc(O)c(O)c2)c1 [piceatannol, 3,4,3′,5′-tetrahydroxy-trans-stilbene]
Y525/526 phosphorylation in the presence of inhibitor (Western blot) (Syk Y525/526): Y525/526 remained phosphorylated | toxicity to DG75 cells (DG75 cells): toxic to DG75 cells | level of Syk tyrosine phosphorylation (Western blot) (Syk [2]): reduction in the level of Syk tyrosine phosphorylation

GGDEEDYEEPDEPGGKbGG [SAStide]
Vmax (Syk-EGFP; SAStide at a range of concentrations, immunoprecipitated Syk-EGFP, 500 μM ATP, 5 mM MnCl2, HEPES pH 7.2, sigmoidal fit, three replicate experiments): 11 ± 1 pmol/min | rate of phosphorylation compared with other substrates (Syk-EGFP; [5]): phosphorylated more rapidly than the previously reported Syktide sequence, but not as rapidly as the phage display-derived sequence; also recorded: phosphorylated more efficiently than the parent Syktide | substrate inhibition (Syk-EGFP; concentrations up to 100 μM, immunoprecipitated Syk-EGFP): no substrate inhibition at concentrations up to 100 μM | Km (Syk-EGFP; read-out: Khalf (substrate concentration at half of Vmax in a sigmoidal curve, analogous to Km), SAStide at a range of concentrations, immunoprecipitated Syk-EGFP, 500 μM ATP, 5 mM MnCl2, HEPES pH 7.2, sigmoidal fit, average of three replicate experiments): 86 ± 10 µM

GGEDDEYEEVGGKbGG [Syktide]
Km (Syk [3]; [6]): 3 µM | kcat (Syk [3]; [6]): 1.04 s⁻¹

GGEDPDYEWPSAGGKbGG [Phage]
substrate inhibition at higher concentrations (Syk [3]; phage display peptide, Syk, ref [13d]): greater than 20 μM | rate of phosphorylation compared with other substrates (Syk-EGFP; [5]): more efficiently phosphorylated

gemtuzumab ozogamicin: therapeutic antibody conjugated to a toxin
response in relation to lower Syk expression [4]: lack of response
